The values below come from ChEMBL document CHEMBL2380239, “Novel ROS-activated agents utilize a tethered amine to selectively target acute myeloid leukemia” (Bioorg Med Chem Lett, 2013).

Data set [1] has as its system HeLa. The data set can be described thus: Cytotoxicity against human HeLa cells after 48 hrs by MTT assay. It counts as functional, cell-based. (In general: Formazan colour is commonly taken as a measure of viable cells.)
The nature of data set [2]: Cytotoxicity against human CD34-positive blood stem/progenitor cells after 48 hrs by MTT assay. It counts as cell-based. Summed up: (§1)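 Non-transformed human CD34+ blood stem/progenitor cells from umbilical cord blood were run alongside MA9.3, an AML line made by introducing the MLL-AF9 oncogene into human CD34+ cells. IC50 was determined on each cell type. Therapeutic index is the ratio between the MA9.3 and CD34+ IC50 values.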

The nature of data set [3]: Therapeutic index, ratio of IC50 for human CD34-positive blood stem/progenitor cells to IC50 for human MA9.3 cells. The following applies: CD34-positive blood stem/progenitor cells versus MA9.3 cells, read-out: Ratio IC50. Summed up: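 Cytotoxicity was measured in parallel on non-cancerous human CD34+ blood stem/progenitor cells (UCB) and on the MA9.3 AML line, which was made by introducing the MLL-AF9 oncogene into human CD34+ cells. The index is IC50 in CD34+ cells divided by IC50 in MA9.3, reported as mean ± error.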

Data set [4] can be described thus: Cytotoxicity against human MA9.3 cells after 48 hrs by MTT assay. It counts as functional, cell-based. The method, boiled down:
as §1

Molecules are shown by their SMILES. Where only a bound is given, the exact number is not on record here.

As a reminder, the IC50 is the concentration at which inhibition is half-maximal. In data set [1], `CN(CCCBr)c1ccccc1` yielded an IC50 of more than 125 µM.

With `Oc1ccc(OCCNc2ccccc2)cc1`, it took 30 µM to reach half-maximal inhibition in data set [1] (IC50).

The molecule `CN(CCOc1ccc(O)cc1)c1ccccc1` registered an IC50 in data set [1] of 18 µM.

For `CCN(CCOc1ccc(O)cc1)c1ccccc1`, the IC50 in data set [1] was determined as 23 µM.

Molecule `CC(C)N(CCOc1ccc(O)cc1)c1ccccc1` showed an IC50 in data set [1] of 53 µM.

Molecule `CCN(CCCOc1ccc(O)cc1)c1ccccc1` had an IC50 in data set [1] of 14 µM.

`CN(CCCCOc1ccc(O)cc1)c1ccccc1`: in data set [1], the midpoint of inhibition, the IC50, lay at 12 µM.

In data set [1], `CN(CCCCCOc1ccc(O)cc1)c1ccccc1` displayed an IC50 of 13 µM.

`CN(CCOc1ccc(O)cc1)Cc1ccccc1` had an IC50 in data set [1] of 33 µM.

In data set [1], `CN(C(=O)COc1ccc(O)cc1)c1ccccc1` gave a half-inhibitory concentration (IC50) of more than 125 µM.

With `CN(CCCOc1ccccc1)c1ccccc1`, in data set [1], the IC50 is more than 125 µM.

Molecule `CCOc1ccc(O)cc1` [1-hydroxy-4-ethoxybenzene] yielded an IC50 in data set [1] of more than 125 µM.

For `O=C(O)CCCc1ccc(N(CCCl)CCCl)cc1` [CHLORAMBUCIL], the IC50 stood at 11 µM in data set [2] and 8.7 µM in data set [4]. Further, the selectivity ratio in data set [3] stood at 1.3.

Turning to `Nc1ccn([C@@H]2O[C@H](CO)[C@@H](O)[C@@H]2O)c(=O)n1` [CYTARABINE], the figures for the IC50 in data set [2] and in data set [4] were 0.59 µM and 0.92 µM, respectively. Besides, the selectivity ratio in data set [3] amounted to 0.6.

`COc1cccc2c1C(=O)c1c(O)c3c(c(O)c1C2=O)C[C@@](O)(C(=O)CO)C[C@@H]3O[C@H]1C[C@H](N)[C@H](O)[C@H](C)O1` [DOXORUBICIN]: the figures for the IC50 in data set [2] and in data set [4] were 0.076 µM and 0.086 µM, respectively.
